S100A4 inh HTS – blocks human S100A4 binding to myosin IIA peptide. P26447. S100A4/TAMRA-MyoIIA peptide fluorescence polarization. inhibition, % at 10.7 µM. 360,000 compounds, 0.14% hits. AID 652163;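 active = mean inhibition of at least 70% across replicates, with every replicate also reaching that level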
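Compound dosing: one dose per compound; test system: human S100A4 monomer with TAMRA-labelled myosin IIA peptide; probe or stimulus: TAMRA-labelled myosin IIA heavy-chain peptide probe, 5 nM; medium: HEPES buffer with Ca2+, pH 7.2; schedule: 5 min incubation before reading; benchmarks: neutral control DMSO, positive control TFP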
RAD54 branch – blocks human RAD54 Holliday junction branch migration | Q92698 | FAM/BHQ fluorescence | inhibition, % at 10.4 µM | 360,000 compounds, 0.14% hits | AID 602329;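 active = mean normalized replicate activity at least 40 and at least half of replicates scoring 40 or more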;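 also: 0% = median of neutral control wells and 100% = median of positive control wells; inhibitors cause a drop in the FAM fluorescence signal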
AF4-AF9 inh – MLL-AF4/AF9 protein interaction inhibition | P42568 | inhibition, % at 10 µM | AlphaScreen, biotin-AF4 peptide binding to FLAG-AF9 | 350,000 compounds, 0.47% hits | AID 651704;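 active = every replicate reaching a set inhibition limit, whatever the replicate mean, cut at about 25% in these data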;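 also: 0% = plate neutral control median and 100% = total signal loss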
RAD52 inh – inhibitors of human RAD52 DNA annealing. inhibition, % at 18.7 µM. recombinant RAD52 DNA annealing, FRET fluorescence. P43351. 360,000 compounds, 0.46% hits;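 active = every replicate showing at least 50% inhibition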
dFosB act – enhances mouse delta FosB homodimer DNA binding | P13346 | purified delta FosB, TAMRA-CDK5 oligo fluorescence polarization; percent of positive-control signal above neutral wells | activation, % at 25 µM | 340,000 compounds, 0.99% hits;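 active = mean activation above about 17%, with every replicate also reaching it, limit read from the data, passing the limit was not always enough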
Target sequence (P13346 whole entry, looked up): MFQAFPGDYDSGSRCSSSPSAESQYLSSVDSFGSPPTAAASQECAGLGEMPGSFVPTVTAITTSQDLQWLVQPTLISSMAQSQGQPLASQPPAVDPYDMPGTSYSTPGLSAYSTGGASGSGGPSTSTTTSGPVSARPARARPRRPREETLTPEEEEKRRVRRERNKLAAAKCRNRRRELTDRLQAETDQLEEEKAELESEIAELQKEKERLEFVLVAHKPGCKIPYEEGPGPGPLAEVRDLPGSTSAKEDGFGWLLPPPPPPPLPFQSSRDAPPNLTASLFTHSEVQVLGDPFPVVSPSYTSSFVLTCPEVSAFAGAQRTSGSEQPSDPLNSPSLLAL
* hit, by the source's call; u = inconclusive; x = not tested or not shown. Rows were chosen to be rich in hits. Some 1.5% of all compounds tested hit in one or more screens of this group.

SMILES	S100A4 inh HTS	RAD54 branch	AF4-AF9 inh	RAD52 inh	dFosB act
O=S(=O)(c1ccc(F)cc1)N1C[C@H]2[C@@H](c3ccccc31)[C@H](CO)N2Cc1ccccc1Cl	100*	-12	4	-285	x
COc1cccc(NC(=O)Nc2ccc3c(c2)C(=O)N(C)C[C@@H](OC)[C@H](C)CN(CC2CC2)[C@@H](C)CO3)c1	-15	3	7	64*	x
NC1=NC(c2cn(-c3ccccc3)nc2-c2cccs2)n2c(nc3ccccc32)N1 (stereo unspecified)	x	5	x	x	37*
CC(C)NC(=O)N(C)C[C@@H]1Oc2ccc(NC(=O)Cn3cnnn3)cc2CC(=O)N([C@H](C)CO)C[C@@H]1C	4	-1	-8	-16	x
CN(C)c1ccc(/C=N/NC(=O)c2cc(-c3ccc4c(c3)OCO4)n[nH]2)cc1	1	x	-5	-5	7
O=C(NC1CCC1)[C@@H]1N[C@@H]2c3ccc(-c4cccc(F)c4)c(=O)n3C[C@@H]2[C@H]1CO	-1	7	-1	-10	x
CC(C)OCCCNC(=O)c1cc2c(=O)n(C)c3ccccc3c2n1C	2	3	-1	-14	-23
CN(c1ccc(Cl)cc1)c1cc2c(c3c1ccn3C)C1CCC2C1 (stereo unspecified)	-3	-5	10	-3	x
COc1ccccc1-c1cnc2c(c1)C(=O)N([C@H](C)CO)C[C@H](C)[C@@H](CN(C)Cc1cncnc1)O2	-7	4	-4	-3	x
N=c1c2c(ncn1CCCO)Oc1c(ccc3ccccc13)C2c1ccccc1 (stereo unspecified)	2	x	x	16	-13
CCOC(=O)c1c(-c2ccccc2)oc2cc(CN(C)C)c(O)c(CN(C)C)c12	-2	-3	36*	-47	2
CC(C)CCCCCCCCCCCCC(=O)NCC(=O)NC1C(C)OC(Nc2ncnc3nc[nH]c23)C(O)C1O (stereo unspecified)	4	x	-2	-4	68*
COCC(=O)N1CC(=O)N2[C@H](CO)[C@H](c3ccc(C#CC4CCCC4)cc3)[C@H]2C1	5	x	0	-11	x
O=C(C[C@@H]1CC[C@@H]2[C@H](COC[C@H](O)CN2CCC(F)(F)F)O1)NCC1CCCCC1	-2	-2	-1	4	x
CCCNC(=O)Nc1ccc2c(c1)C(=O)N(C)C[C@H](OC)[C@H](C)CN(CCC)[C@@H](C)CO2	2	-10	-2	13	x
CCC(=O)N1[C@H](CO)[C@H]2c3ccccc3N(C(=O)Nc3cccc(Cl)c3)C[C@H]21	-6	8	-1	1	x
O=C(Nc1ccc(N2CCCC2)cc1)c1ccc(Br)cc1	2	-1	4	-2	59*
CN(C)CCCn1cnc2c(c1=N)C(c1ccccc1)c1ccc3ccccc3c1O2 (stereo unspecified)	-4	33	18	76*	-9
COCC(=O)N1CC2(CN(Cc3ccccc3Cl)C2)c2c([nH]c3cc(OC)ccc23)[C@@H]1CO	x	x	2	x	x
CC(C)c1ccc(N2C(=O)C(Cl)=C(N3CCOCC3)C2=O)cc1	-4	x	38*	-25	-2
CCCOc1ccc(/C=N/Nc2cc(N3CCOCC3)ncn2)c(O)c1	-11	-4	u	-5	-8
COc1ccc(-c2ccc3c(c2)[C@H]2[C@H](CCN2C(=O)NC2CCCC2)[C@H](CO)N3C)cc1	19	x	26*	1	x
C[C@H](CO)N1C[C@H](C)[C@@H](CN(C)C(=O)Nc2ccc(C(F)(F)F)cc2)Oc2ccc(NC(=O)CCC(F)(F)F)cc2CC1=O	x	-3	x	x	x
CN(C)c1ccc(C=c2c3ccccc3n3c2cc(-c2ccc(Cl)cc2)[n+]3C)cc1	9	x	58*	11	50*
C=CCOc1ccc(/C=C/C(=O)OCC(=O)N2CCN(S(=O)(=O)c3ccc(C)cc3C)CC2)cc1	-2	5	4	0	5
CCOC(=O)c1ccc(NC(=O)O[C@H]2[C@H](OC(=O)Nc3ccccc3)[C@@H](OC(=O)Nc3ccccc3)[C@@H](OC)O[C@@H]2CO)cc1	43	-5	14	-8	x
O=C(c1ccccc1F)N1CC(=O)N2[C@H](CO)[C@H](c3ccc(C#Cc4ccccc4)cc3)[C@H]2C1	-6	x	-2	-7	x
CCCN(CC1CC1)c1cc2c(c3c1ccn3C)C1CCC2C1 (stereo unspecified)	-7	10	48*	6	x
COc1ccc(-c2cc(C(=O)Nc3cc(C)n(Cc4ccc(Cl)cc4)n3)no2)cc1OC	-2	1	-3	-9	32*

Source: PubChem BioAssay
